Measurements taken from ChEMBL document CHEMBL4177755, “Combating Drug-Resistant Fungi with Novel Imperfectly Amphipathic Palindromic Peptides” (J Med Chem, 2018).
Active and inactive are the calls of the source. No cut-off for these calls is given here.

Legend:
Escherichia coli [1] = test: Antibacterial activity against Escherichia coli ATCC 25922 after 18 hrs in presence of 12.5% human heat-inactivated serum by broth dilution method; format: functional; conditions: ATCC 25922, 18 h
Candida albicans [2] = test: Induction of cell wall permeabilization in Candida albicans cgmcc 2.2086 assessed as increase in NPN uptake by fluorescence spectrophotometric method; format: functional, organism-based
In short: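 Log-phase cells at OD600 0.2 in 5 mM HEPES (pH 7.4, 5 mM glucose) were preloaded with 10 μM NPN for 30 min, then peptide was added. Fluorescence (ex 350/em 420 nm) was followed until it plateaued and converted to % NPN uptake against initial and maximal fluorescence. Triplicate.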

Candida albicans [3] = test: Induction of cell wall permeabilization in Candida albicans cgmcc 2.2086 assessed as increase in NPN uptake at 2 uM by fluorescence spectrophotometric method relative to control; format: functional
In short: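 Log-phase E. coli ATCC 25922 or C. albicans cgmcc 2.2086 at OD600 0.2 in 5 mM HEPES pH 7.4 with 5 mM glucose was preloaded 30 min with 10 μM NPN, then peptide was added. Fluorescence (ex 350, em 420 nm) was followed until it plateaued and converted to % uptake against a 100% reference. Run in triplicate.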

Lipid bilayer [4] = test: Binding affinity to phosphatidylglycerol/cardiolipin/phosphatidylethanolamine large unilamellar vesicle assessed as induction of calcein leakage at 32 uM after 15 mins by spectrofluorophotometric method relative to control
In short: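 Compositions were PG/CL/PE 2:1:7 w/w/w (E. coli membrane mimic; lines 4,5) and PC/PE/PI/ergosterol 5:4:1:2 w/w/w/w (fungal membrane mimic; lines 2,3). Lipids underwent 20 freeze–thaw cycles and were extruded through 100 nm filters; free calcein was removed by gel filtration.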

Escherichia coli [5] = test: Induction of membrane damage in Escherichia coli ATCC 25922 assessed as appearance of roughened and broken membrane at MBC after 1 hr by atomic force microscopy; format: functional, organism-based
In short: (§1)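 E. coli ATCC 25922 was treated at 1× MBC and C. albicans cgmcc 2.2086 at 1× MFC, each for 1 h. Untreated control cells were processed in parallel without peptide. Surface morphology was imaged by AFM and SEM, and ultrastructure by TEM.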

Candida albicans [6] = test: Induction of membrane damage in Candida albicans cgmcc 2.2086 assessed as membrane deformation at MFC after 1 hr by scanning electron microscopy; format: functional, organism-based; in short: as §1
Candida albicans [7] = test: Induction of membrane damage in Candida albicans cgmcc 2.2086 assessed as intracellular content leakage at MFC after 1 hr by scanning electron microscopy; format: functional, organism-based
In short: (§2)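 E. coli ATCC 25922 or C. albicans cgmcc 2.2086 were treated with peptide at 1× MBC/MFC for 1 h alongside peptide-free controls, then imaged by AFM, SEM or TEM for membrane and ultrastructural changes.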

Candida albicans [8] = test: Induction of membrane damage in Candida albicans cgmcc 2.2086 assessed as membrane creping at MFC after 1 hr by atomic force microscopy; format: functional, organism-based; in short: as §1
Candida albicans [9] = test: Induction of membrane damage in Candida albicans cgmcc 2.2086 assessed as membrane deformation at MFC after 1 hr by atomic force microscopy; format: functional, organism-based; in short: as §1
Candida albicans [10] = test: Induction of membrane damage in Candida albicans cgmcc 2.2086 assessed as intracellular content leakage at MFC after 1 hr by atomic force microscopy; format: functional, organism-based; in short: as §2
Candida albicans [11] = test: Induction of membrane damage in Candida albicans cgmcc 2.2086 assessed as intracellular content leakage at MFC after 1 hr by transmission electron microscopy; format: functional, organism-based; in short: as §2
Escherichia coli [12] = test: Induction of reactive oxygen species generation in Escherichia coli ATCC 25922 at 32 uM after 1 hr by DCFH-DA dye-based spectrofluorophotometric method relative to control; format: functional
In short: (§3)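 Intracellular ROS in peptide-treated cells were compared with untreated cells; values are mean ± SEM of three independent experiments.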

Candida albicans [13] = test: Induction of reactive oxygen species generation in Candida albicans cgmcc 2.2086 after 1 hr by DCFH-DA dye-based spectrofluorophotometric method; format: functional, organism-based
In short: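 E. coli ATCC 25922 and C. albicans cgmcc 2.2086 cells were exposed to a range of peptide concentrations up to 32 μM. ROS levels were read by fluorescence and expressed relative to untreated cells. Values are mean ± SEM of three independent experiments.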

Candida albicans [14] = test: Induction of reactive oxygen species generation in Candida albicans cgmcc 2.2086 at 32 uM after 1 hr by DCFH-DA dye-based spectrofluorophotometric method relative to control; format: functional; in short: as §3
Lipopolysaccharide (LPS) [15] = test: Displacement of BODIPY-TR-cadaverine from Escherichia coli O111:B4 LPS at 4 uM after 1 hr by spectrofluorophotometric method relative to control
In short: (§4)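 Fluorescence-based displacement assay: peptide displaces BODIPY-TR-cadaverine from LPS; polymyxin B served as the LPS-binding reference.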

Lipopolysaccharide (LPS) [16] = test: Displacement of BODIPY-TR-cadaverine from Escherichia coli O111:B4 LPS at 8 uM after 1 hr by spectrofluorophotometric method relative to control; in short: as §4
Lipopolysaccharide (LPS) [17] = test: Binding affinity to Escherichia coli O111:B4 LPS by SPR spectroscopy
In short: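 Surface plasmon resonance with the peptide immobilized and LPS flowed over it at 3.125−25 μg/mL; binding recorded in response units (RU).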

RAW264.7 [18] = test: Induction of endotoxin-neutralization in mouse RAW264.7 cells assessed as inhibition of LPS-induced nitric oxide production after 18 hrs by Griess assay; format: functional, cell-based
In short: (§5)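 RAW 264.7 cells were stimulated with 50 ng/mL LPS with or without peptide at various concentrations. TNF-α in supernatants was measured by ELISA and NO by Griess reagent. Mean ± SEM of three independent experiments, compared against LPS alone.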

RAW264.7 [19] = test: Induction of endotoxin-neutralization in mouse RAW264.7 cells assessed as inhibition of LPS-induced TNFalpha secretion at 2 uM after 18 hrs by ELISA; format: functional, cell-based; in short: as §5
RAW264.7 [20] = test: Immunostimulatory activity in mouse RAW264.7 cells assessed as induction of nitric oxide production by Griess assay; format: cell-based
In short: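 RAW 264.7 macrophages were exposed to peptide at various concentrations. TNF-α in culture supernatants was measured by ELISA and NO by Griess reagent. Values are means ± SEM of three independent experiments.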

Lipid bilayer [21] = test: Binding affinity to phosphatidylglycerol/cardiolipin/phosphatidylethanolamine large unilamellar vesicle assessed as induction of calcein leakage at 2 to 32 uM after 15 mins by spectrofluorophotometric method
In short: (§6)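 Large unilamellar vesicles were made from PG/CL/PE (2:1:7), PC/PE/PI/ergosterol (5:4:1:2) or PC/cholesterol (10:1), loaded with 70 mM calcein in Tris/NaCl/EDTA buffer at pH 7.4, frozen and thawed 20 times, and extruded through 100 nm filters. Free dye was removed by gel filtration, and peptide-induced calcein release was measured.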

Lipid bilayer [22] = test: Binding affinity to phosphatidylcholine/phosphatidylethanolamine/phosphatidylinositol/ergosterol large unilamellar vesicle assessed as induction of calcein leakage at 2 to 32 uM after 15 mins by spectrofluorophotometric method; in short: as §6
Candida albicans [23] = test: Disruption of cytoplasmic membrane electrical potential in Candida albicans cgmcc 2.2086 at MFC after 800 secs by DiSC3-5 dye-based fluorescence spectrophotometric method; format: functional, organism-based
In short: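 Cells were loaded with the membrane potential-sensitive dye DiSC3-5, and its release on peptide treatment (various concentrations, including 1× MBC/MFC) was monitored as increasing fluorescence over 800 s.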

H-RRIRIIIRIRR-NH2
MIC (Escherichia coli [1]): 4 µM | Activity (Candida albicans [2]): Dose-dependent effect | Activity (Candida albicans [3]): 20% | Activity (Lipid bilayer [4]): 63% | Activity (Escherichia coli [5]): Active | Activity (Candida albicans [6]): Active | Activity (Candida albicans [7]): Active | Activity (Candida albicans [8]): Active | Activity (Candida albicans [9]): Active | Activity (Candida albicans [10]): Active | Activity (Candida albicans [11]): Active | fold change (FC) (Escherichia coli [12]): 2 | Activity (Candida albicans [13]): Dose-dependent effect | fold change (FC) (Candida albicans [14]): 14 | inhibition (Lipopolysaccharide (LPS) [15]): 68% | inhibition (Lipopolysaccharide (LPS) [16]): 95% | Activity (Lipopolysaccharide (LPS) [17]): Dose-dependent effect | inhibition (RAW264.7 [18]): Dose-dependent effect | inhibition (RAW264.7 [19]): Active | Activity (RAW264.7 [20]): Non-Toxic

CC[C@H](C)[C@H](NC(=O)CN)C(=O)NCC(=O)N[C@@H](C)C(=O)N[C@H](C(=O)N[C@@H](CC(C)C)C(=O)N[C@@H](CCCCN)C(=O)N[C@H](C(=O)N[C@@H](CC(C)C)C(=O)N[C@H](C(=O)N[C@H](C(=O)NCC(=O)N[C@@H](CC(C)C)C(=O)N1CCC[C@H]1C(=O)N[C@@H](C)C(=O)N[C@@H](CC(C)C)C(=O)N[C@H](C(=O)N[C@@H](CO)C(=O)N[C@@H](Cc1c[nH]c2ccccc12)C(=O)N[C@H](C(=O)N[C@@H](CCCCN)C(=O)N[C@@H](CCCNC(=N)N)C(=O)N[C@@H](CCCCN)C(=O)N[C@@H](CCCNC(=N)N)C(=O)N[C@@H](CCC(N)=O)C(=O)N[C@@H](CCC(N)=O)C(N)=O)[C@@H](C)CC)[C@@H](C)CC)[C@@H](C)O)[C@@H](C)O)C(C)C)C(C)C [MELITTIN]
Activity (Lipid bilayer [21]): Active | Activity (Lipid bilayer [22]): Active | Activity (Candida albicans [23]): Active
